Reference: ChEMBL document CHEMBL1158367, “Cationic surfactants from lysine: synthesis, micellization and biological evaluation” (Eur J Med Chem, 2009)
Values after ≈ are worked out from the molar mass of the structure shown. Active and inactive are the calls of the source. The calls are words filed in the database; no cut-off is given here.

Experiments:
[1] = system: Staphylococcus epidermidis; assay: Antimicrobial activity against Staphylococcus epidermidis after 24 hrs; format: functional
Method in brief: (§1)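 MIC by agar dilution: compound incorporated in nutrient agar at 0.1–256 µg/mL, with poorly soluble surfactants predissolved in minimal DMF and a DMF-matched solvent control. Plates were seeded with nutrient broth starter culture and incubated at 37 °C. Growth was scored visually after 24 h; test medium pH 6.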

Bacillus subtilis = assay: Antimicrobial activity against Bacillus subtilis after 24 hrs; format: functional; method in brief: as §1
[2] = system: Bordetella bronchiseptica; assay: Antimicrobial activity against Bordetella bronchiseptica after 24 hrs; format: functional; method in brief: as §1
Escherichia coli [3] = assay: Antimicrobial activity against Escherichia coli after 24 hrs; format: functional; method in brief: as §1
Micrococcus luteus = assay: Antimicrobial activity against Micrococcus luteus after 24 hrs; format: functional; method in brief: as §1
Klebsiella pneumoniae [4] = assay: Antimicrobial activity against Klebsiella pneumoniae after 24 hrs; format: functional; method in brief: as §1
[5] = Critical micelle concentration by PGSE-NMR method; format: physicochemical
Method in brief: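 Surfactant intradiffusion measured by PGSE-NMR, varying gradient strength, from alkyl-chain CH2 signal intensities, at 25 °C (50 °C for the palmitoyl analogue). CMC taken from fitting the two-site exchange model D_obs = p_mic·D_mic + (1−p_mic)·D_free to the descending part of D versus concentration.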

Serratia marcescens [6] = assay: Antimicrobial activity against Serratia marcescens at […] after 24 hrs; format: functional, organism-based
Mycolicibacterium phlei = assay: Antimicrobial activity against Mycobacterium phlei after 24 hrs; format: functional; method in brief: as §1
Candida albicans [7] = assay: Antimicrobial activity against Candida albicans after 24 hrs; format: functional; method in brief: as §1
Klebsiella aerogenes [8] = assay: Antimicrobial activity against Enterobacter aerogenes at […] after 24 hrs; format: functional, organism-based
[9] = system: Salmonella enterica subsp. enterica; assay: Antimicrobial activity against Salmonella Typhimurium at […] after 24 hrs; format: functional, organism-based; conditions: Salmonella enterica subsp. enterica serovar Typhimurium
[10] = Toxicity in human erythrocytes assessed as hemolytic activity; format: cell-based, Erythrocyte
Method in brief: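 Erythrocytes washed three times in isotonic phosphate saline with 10 mmol/L glucose, pH 7.4, then exposed to surfactant for 10 min at room temperature with shaking and centrifuged. Supernatant A540 compared with water-lysed total-haemolysis controls. HC50 read from percent haemolysis versus concentration plots.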

[11] = Toxicity against Daphnia magna after 24 hrs by immobility assay
Method in brief: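 Daphnia magna acute test using laboratory-bred animals no older than 24 h. Medium pH 8.0, hardness 250 mg/L as CaCO3 (Ca/Mg 4/1), dark, 20 °C. Four groups of five per concentration, ten concentrations in geometric series. Immobility at 24 h plotted on log-probability paper; IC50 with 95% confidence ranges.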

[12] = system: Bordetella bronchiseptica; assay: Antimicrobial activity against Bordetella bronchiseptica at […] after 24 hrs; format: functional, organism-based
Pseudomonas aeruginosa [13] = assay: Antimicrobial activity against Pseudomonas aeruginosa at […] after 24 hrs; format: functional, organism-based
Bacillus cereus = assay: Antimicrobial activity against Bacillus cereus var. mycoides after 24 hrs; format: functional
Method in brief: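 Agar dilution MIC: compounds incorporated into nutrient agar over 0.1–256 µg/mL; poorly soluble ones first dissolved in minimal DMF, then diluted into medium, with a DMF-supplemented solvent control. Inoculated from a nutrient broth starter culture to a final ca. 5 × […] CFU/mL. Incubated 24 h at 37 °C; growth scored visually against a compound-free control.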

[14] = Dissociation constant, pKa of the compound; format: physicochemical
Method in brief: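 Apparent pKa calculated from pH measurements of surfactant solutions at concentrations that show antimicrobial activity.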

Staphylococcus aureus = assay: Antimicrobial activity against Staphylococcus aureus after 24 hrs; format: functional; method in brief: as §1
Enterococcus hirae = assay: Antimicrobial activity against Enterococcus hirae after 24 hrs; format: functional; method in brief: as §1
Klebsiella pneumoniae [15] = assay: Antimicrobial activity against Klebsiella pneumoniae at […] after 24 hrs; format: functional, organism-based
Candida albicans [16] = assay: Antimicrobial activity against Candida albicans at […] after 24 hrs; format: functional, organism-based
Klebsiella aerogenes [17] = assay: Antimicrobial activity against Enterobacter aerogenes after 24 hrs; format: functional; method in brief: as §1
Pseudomonas aeruginosa [18] = assay: Antimicrobial activity against Pseudomonas aeruginosa after 24 hrs; format: functional; method in brief: as §1
Serratia marcescens [19] = assay: Antimicrobial activity against Serratia marcescens after 24 hrs; format: functional; method in brief: as §1
[20] = system: Salmonella enterica subsp. enterica; assay: Antimicrobial activity against Salmonella Typhimurium after 24 hrs; format: functional, Salmonella enterica subsp. enterica serovar Typhimurium; method in brief: as §1
Escherichia coli [21] = assay: Antimicrobial activity against Escherichia coli at […] after 24 hrs; format: functional, organism-based

Compound	MIC [1] [µM]	MIC (Bacillus subtilis) [µM]	MIC [2] [µM]	MIC (Escherichia coli [3]) [µM]	MIC (Micrococcus luteus) [µM]	MIC (Klebsiella pneumoniae [4]) [µM]	CMC [5] [mM]	Activity (Serratia marcescens [6])	MIC (Mycolicibacterium phlei) [µM]	MIC (Candida albicans [7]) [µM]	Activity (Klebsiella aerogenes [8])	Activity [9]	IC50 [10] [µM]	IC50 [11] [µM]	Activity [12]	Activity (Pseudomonas aeruginosa [13])	MIC (Bacillus cereus) [µM]	pKa [14]	MIC (Staphylococcus aureus) [µM]	MIC (Enterococcus hirae) [µM]	also measured
hexadecyl trimethyl ammonium bromide	10	44	20	44	44	44	–	–	–	–	–	–	–	–	–	–	–	–	–	–	–
CCCCCCCCCCCC(=O)NCCCC[C@H](N)C(=O)OC.Cl	169	338	–	169	338	338	5.5	inactive	169	169	inactive	inactive	391	32	inactive	inactive	169	8.2	338	338	–
CCCCCCCCCCCCCC(=O)NCCCC[C@H](N)C(=O)OC.Cl	157	157	–	157	157	–	1.6	inactive	78	–	inactive	inactive	1230	7.3	inactive	inactive	157	7.8	157	157	Activity (Klebsiella pneumoniae [15]): inactive; Activity (Candida albicans [16]): inactive
CCCCCCCCCCCC(=O)N[C@@H](CCCCN)C(=O)OC	42 (≈ 14.4 µg/mL)	42 (≈ 14.4 µg/mL)	42 (≈ 14.4 µg/mL)	42 (≈ 14.4 µg/mL)	11 (≈ 3.77 µg/mL)	85 (≈ 29.1 µg/mL)	–	–	–	–	–	–	199	–	–	–	–	–	85 (≈ 29.1 µg/mL)	–	MIC (Klebsiella aerogenes [17]): 157 µM (≈ 53.8 µg/mL); MIC (Pseudomonas aeruginosa [18]): 169 µM (≈ 57.9 µg/mL); MIC (Serratia marcescens [19]): 338 µM (≈ 116 µg/mL); MIC [20]: 85 µM (≈ 29.1 µg/mL)
CCCCCCCCCCCC(=O)N[C@@H](CCCNC(=N)N)C(=O)OC	20 (≈ 7.41 µg/mL)	157 (≈ 58.2 µg/mL)	157 (≈ 58.2 µg/mL)	157 (≈ 58.2 µg/mL)	39 (≈ 14.5 µg/mL)	79 (≈ 29.3 µg/mL)	–	–	39 (≈ 14.5 µg/mL)	157 (≈ 58.2 µg/mL)	–	–	150	36	–	–	39 (≈ 14.5 µg/mL)	–	39 (≈ 14.5 µg/mL)	39 (≈ 14.5 µg/mL)	MIC (Klebsiella aerogenes [17]): 157 µM (≈ 58.2 µg/mL); MIC (Pseudomonas aeruginosa [18]): 157 µM (≈ 58.2 µg/mL); MIC (Serratia marcescens [19]): 315 µM (≈ 117 µg/mL); MIC [20]: 157 µM (≈ 58.2 µg/mL)
CCCCCCCCCCCCCCCC(=O)NCCCC[C@H](N)C(=O)OC.Cl	148	148	–	–	74	–	0.6	inactive	148	–	inactive	inactive	1450	–	inactive	inactive	148	–	148	74	Activity (Klebsiella pneumoniae [15]): inactive; Activity (Candida albicans [16]): inactive; Activity (Escherichia coli [21]): inactive
